A short description of data set [1]: Protein binding in human serum at 25 to 100 uM after 4 hrs by LC-MS method. The data set is classed as ADME, cell-free. To be noted: read-out: PB (converted).
Data set [2] in a line: Selectivity index, ratio of CC50 for human HeLa cells to EC50 for norovirus.
The nature of data set [3]: Metabolic stability of mouse liver microsomes assessed as amount of parent compound remaining at 25 to 100 uM after 1 hr in the presence of NADPH by LC-MS method. It counts as ADME, microsome. The conditions noted are these: read-out: Stability. In outline:
(§1)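 Compound at 25 or 100 μM was incubated with mouse or human liver microsomes plus NADPH for 1 h at 37 °C. The remaining aldehyde form was quantified by LC/MS.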
(In general: Liver microsomes are a subcellular fraction often used to study metabolism.)

A further data set has as its system Norovirus. Put plainly: Antiviral activity against Norovirus infected in human HG23 cells assessed as inhibition of viral replication after 48 hrs by quantitative RT-PCR method. It counts as functional, cell-based. To be noted: HG23, 48 h.
Data set [4] can be described thus: Metabolic stability of human liver microsomes assessed as amount of parent compound remaining at 25 to 100 uM after 1 hr in the presence of NADPH by LC-MS method. To be noted: read-out: Stability. It counts as ADME, microsome. The method, boiled down: as §1
A short description of data set [5]: Protein binding in mouse serum at 25 to 100 uM after 4 hrs by LC-MS method. The data set is classed as ADME, cell-free. The conditions noted are these: read-out: PB (converted).
The next data set concerns HeLa. Put plainly: Cytotoxicity against human HeLa cells assessed as cell viability after 72 hrs by MTT assay. It counts as functional.
A short description of data set [6]: Inhibition of Norovirus 3CL protease using Edans-DFHLQ/GP-Dabcyl as substrate after 30 mins by FRET assay. The method, boiled down:
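Norovirus 3CL protease was preincubated with serial compound dilutions up to 100 μM, or DMSO, for 30 min at 37 °C. Edans-DFHLQ/GP-Dabcyl substrate was then added. Buffer was 20 mM HEPES pH 8, 200 mM NaCl, 0.4 mM EDTA, 60% glycerol and 6 mM DTT. Fluorescence (ex 360/em 460 nm) was read for 1 h, minus the no-protease background. IC50 came from variable-slope curve fits.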

Data set [7] is described as follows: Metabolic stability in human serum assessed as amount of parent compound remaining at 25 to 100 uM at 37 degC after 1 hr by LC-MS analysis. It counts as ADME, cell-free. To be noted: read-out: Stability.
Data set [8] in a line: Metabolic stability in mouse serum assessed as amount of parent compound remaining at 25 to 100 uM at 37 degC after 1 hr by LC-MS analysis. The data set is classed as ADME, cell-free. The conditions noted are these: read-out: Stability.
The next data set has as its system Serum. Put plainly: Prodrug activation in human serum assessed as 3-chlorobenzyl (S)-3-cyclohexyl-1-oxo-1-((S)-1-oxo-3-((S)-2-oxopyrrolidin-3-yl)propan-2-ylamino)propan-2-ylcarbamate formation by measuring parent compound half life at 25 to 100 uM by LC-MS method. It counts as ADME, cell-free.
A short description of data set [9]: Prodrug activation in human HG23 cells assessed as 3-chlorobenzyl (S)-3-cyclohexyl-1-oxo-1-((S)-1-oxo-3-((S)-2-oxopyrrolidin-3-yl)propan-2-ylamino)propan-2-ylcarbamate formation by LC-MS method. The data set is classed as ADME, cell-based.

What is called EC50 is the concentration at which the effect is half-maximal. The CC50 is the concentration at which the toxic effect on the cells reaches its halfway point. By IC50 is commonly meant the point on the concentration scale where inhibition reaches its midpoint. Read a high IC50 as weaker potency in that assay.

In the case of `O=C[C@H](C[C@@H]1CCNC1=O)NC(=O)[C@H](CC1CCCCC1)NC(=O)OCc1cccc(Cl)c1`, the fraction unbound at 4 h, up to 100 µM in data set [1] and in [5] was 0.02 each time. Also, the selectivity ratio in data set [2] worked out at 2800. The remaining at 1 h, up to 100 µM in data set [3] came out at 40%; in data set [4], 63%. In addition, the EC50 with Norovirus came to 0.02 µM. Moreover, the CC50 with HeLa was 56.1 µM. In data set [6], this compound returned an IC50 of 0.1 µM.
Take `O=C(N[C@@H](CC1CCCCC1)C(=O)N[C@@H](C[C@@H]1CCNC1=O)C(O)S(=O)(=O)O)OCc1cccc(Cl)c1` (some centres undefined): the results for the fraction unbound at 4 h, up to 100 µM in data set [1] and in data set [5] were 0.04 and 0.03, respectively. Also, the selectivity ratio in data set [2] is 2480. Also, the remaining at 1 h, up to 100 µM in [7] amounted to 0%; in [3], 35%; in [4], 54%; in data set [8], 0%. Moreover, the EC50 with Norovirus was 0.02 µM. Also, the CC50 with HeLa was 49.6 µM. Besides, the IC50 in [6] was determined as 0.1 µM.
`CC(C)C[C@H](NC(=O)OCc1ccccc1)C(=O)N[C@@H](C[C@@H]1CCNC1=O)C(O)S(=O)(=O)O` (some centres undefined): the figures for the fraction unbound at 4 h, up to 100 µM in [1] and in data set [5] were 0.35 and 0.29, respectively. For the same compound, the selectivity ratio in data set [2] is greater than 667. The remaining at 1 h, up to 100 µM came to 2% in [7], 82% in [3], 92% in data set [4] and 18% in data set [8]. Further, the EC50 in the data set on Norovirus came out at 0.3 µM. In addition, in the data set with HeLa, the CC50 is greater than 200 µM. Also, the IC50 in data set [6] stood at 0.8 µM.
On to `CCCC(=O)OC([C@H](C[C@@H]1CCNC1=O)NC(=O)[C@H](CC(C)C)NC(=O)OCc1ccccc1)S(=O)(=O)O` (some centres undefined), for which the EC50 in the data set with Norovirus is 1.3 µM. The compound also yielded an IC50 in [6] of 3.7 µM.
For `COC(=O)C(NC(=O)OC([C@H](C[C@@H]1CCNC1=O)NC(=O)[C@H](CC1CCCCC1)NC(=O)OCc1cccc(Cl)c1)S(=O)(=O)O)C(C)C` (some centres undefined), the EC50 in the data set on Norovirus was determined as 0.04 µM. This compound also yielded an IC50 in [6] of 0.5 µM.
For `COC(=O)C(C)NC(=O)OC([C@H](C[C@@H]1CCNC1=O)NC(=O)[C@H](CC1CCCCC1)NC(=O)OCc1cccc(Cl)c1)S(=O)(=O)O` (some centres undefined) the same measures were 0.025 µM and 0.8 µM.
Taken in the same sequence, the figures for `CCCCCCCC(=O)OC([C@H](C[C@@H]1CCNC1=O)NC(=O)[C@H](CC1CCCCC1)NC(=O)OCc1cccc(Cl)c1)S(=O)(=O)O` (some centres undefined) were 0.03 µM and 0.9 µM.
Taken in the same sequence, the figures for `CCCCCC(=O)OC([C@H](C[C@@H]1CCNC1=O)NC(=O)[C@H](CC(C)C)NC(=O)OCc1ccccc1)S(=O)(=O)O` (some centres undefined) were 0.3 µM and 2.8 µM.
As to `COC(=O)C(C)NC(=O)OC([C@H](C[C@@H]1CCNC1=O)NC(=O)[C@H](CC(C)C)NC(=O)OCc1ccccc1)S(=O)(=O)O` (some centres undefined), the EC50 with Norovirus is 0.3 µM. The compound also yielded an IC50 in data set [6] of 1.8 µM.
For `CCCCCCOC(=O)OC([C@H](C[C@@H]1CCNC1=O)NC(=O)[C@H](CC1CCCCC1)NC(=O)OCc1cccc(Cl)c1)S(=O)(=O)O` (some centres undefined) the same measures were 0.025 µM and 0.8 µM.
With `CCC(=O)OC([C@H](C[C@@H]1CCNC1=O)NC(=O)[C@H](CC1CCCCC1)NC(=O)OCc1cccc(Cl)c1)S(=O)(=O)[O-].[Na+]` (some centres undefined), the selectivity ratio in data set [2] turned out to be 4480. Moreover, the t1/2 with Serum is listed as 25 min. The remaining at 1 h, up to 100 µM in data set [7] turned out to be 52%; in [3] it was 17%; in data set [4], 11%; in [8], 0%. The EC50 with Norovirus stood at 0.025 µM. Also, the CC50 in the data set on HeLa is 112 µM. This compound also yielded an IC50 in data set [6] of 0.1 µM.
With `CC(C)C[C@H](NC(=O)OCc1ccccc1)C(=O)N[C@@H](C[C@@H]1CCNC1=O)C(OC(=O)c1ccccc1)S(=O)(=O)O` (some centres undefined), the EC50 with Norovirus stood at 0.8 µM. The same compound yielded an IC50 in [6] of 7.2 µM.
Taken in the same sequence, the figures for `CC(=O)OC([C@H](C[C@@H]1CCNC1=O)NC(=O)[C@H](CC1CCCCC1)NC(=O)OCc1ccccc1)S(=O)(=O)O` (some centres undefined) were 0.2 µM and 7.5 µM.
Consider `CCC(=O)OC([C@H](C[C@@H]1CCNC1=O)NC(=O)[C@H](CC(C)C)NC(=O)OCc1ccccc1)S(=O)(=O)O` (some centres undefined), for which the EC50 with Norovirus amounted to 0.7 µM. In addition, the IC50 in data set [6] was 7.5 µM.
Taken in the same sequence, the figures for `COC(=O)C(NC(=O)OC([C@H](C[C@@H]1CCNC1=O)NC(=O)[C@H](CC(C)C)NC(=O)OCc1ccccc1)S(=O)(=O)O)C(C)C` (some centres undefined) were 0.4 µM and 2.5 µM.
For `CC(C)C[C@H](NC(=O)OCc1ccccc1)C(=O)N[C@@H](C[C@@H]1CCNC1=O)C(OC(=O)C(C)C)S(=O)(=O)O` (some centres undefined) the same measures were 0.3 µM and 3.5 µM.
Turning to `COC(=O)C(C)NC(=O)OC([C@H](C[C@@H]1CCNC1=O)NC(=O)[C@H](CC1CCCCC1)NC(=O)OCc1ccccc1)S(=O)(=O)O` (some centres undefined), in the data set on Norovirus, the EC50 was determined as 0.2 µM. Also, in data set [6], the IC50 was found to be 10.2 µM.
For `CC(C)C(=O)OC([C@H](C[C@@H]1CCNC1=O)NC(=O)[C@H](CC1CCCCC1)NC(=O)OCc1cccc(Cl)c1)S(=O)(=O)O` (some centres undefined) the same measures were 0.03 µM and 0.3 µM.
For `CCCCC(=O)OC([C@H](C[C@@H]1CCNC1=O)NC(=O)[C@H](CC(C)C)NC(=O)OCc1ccccc1)S(=O)(=O)O` (some centres undefined) the same measures were 1.4 µM and 3.5 µM.
For `COC(=O)CNC(=O)OC([C@H](C[C@@H]1CCNC1=O)NC(=O)[C@H](CC(C)C)NC(=O)OCc1ccccc1)S(=O)(=O)O` (some centres undefined) the same measures were 0.4 µM and 3.1 µM.
Regarding `CCCCCC(=O)OC([C@H](C[C@@H]1CCNC1=O)NC(=O)[C@H](CC1CCCCC1)NC(=O)OCc1cccc(Cl)c1)S(=O)(=O)O` (some centres undefined), the selectivity ratio in [2] was found to be 5470. Besides, the remaining at 1 h, up to 100 µM in [7] worked out at 103%; in data set [3], 38%; in [4] it was 76%; in data set [8], 60%. Moreover, in the data set on Norovirus, the EC50 was determined as 0.015 µM. Further, the CC50 with HeLa is 82 µM. This compound also yielded an IC50 in data set [6] of 0.1 µM.
Regarding `CCCCCCCC(=O)OC([C@H](C[C@@H]1CCNC1=O)NC(=O)[C@H](CC(C)C)NC(=O)OCc1ccccc1)S(=O)(=O)O` (some centres undefined), the EC50 with Norovirus was found to be 0.5 µM. For the same compound, half-maximal inhibition in data set [6] (IC50) was put at 3 µM.
For `CC(=O)OC([C@H](C[C@@H]1CCNC1=O)NC(=O)[C@H](CC(C)C)NC(=O)OCc1ccccc1)S(=O)(=O)O` (some centres undefined) the same measures were 0.6 µM and 10.5 µM.
With `CC(=O)OC([C@H](C[C@@H]1CCNC1=O)NC(=O)[C@H](CC1CCCCC1)NC(=O)OCc1cccc(Cl)c1)S(=O)(=O)[O-].[Na+]` (some centres undefined), in data set [2], the selectivity ratio is greater than 6670. In the data set on Serum, the t1/2 turned out to be 25 min. Further, in data set [9], the Drug metabolism entry is “Metabolite_Detected”. For the same compound, the remaining at 1 h, up to 100 µM was found to be 56% in data set [7], 14% in data set [3], 17% in data set [4] and 0% in [8]. Further, the EC50 in the data set with Norovirus is 0.03 µM. In the data set with HeLa, the CC50 was greater than 200 µM. Moreover, the IC50 in [6] turned out to be 0.08 µM.
For the compound `O=C(N[C@@H](CC1CCCCC1)C(=O)N[C@@H](C[C@@H]1CCNC1=O)C(OC(=O)C1CCCCC1)S(=O)(=O)O)OCc1cccc(Cl)c1` (some centres undefined), the EC50 with Norovirus amounted to 0.02 µM. Besides, in data set [6], the IC50 was found to be 0.4 µM.
For the compound `COc1ccc(CCN(C)CCCC(C#N)(c2ccc(OC)c(OC)c2)C(C)C)cc1OC` (centres undefined), the remaining at 1 h, up to 100 µM was 30% in data set [3] and 41% in data set [4].
Regarding `CC(=O)CC(c1ccccc1)c1c(O)c2ccccc2oc1=O` (centres undefined) [WARFARIN], the fraction unbound at 4 h, up to 100 µM in [1] is 0.01; in data set [5], 0.04. Moreover, the remaining at 1 h, up to 100 µM in data set [3] is 99.6%; in data set [4], 95%.
